7 compounds from ChEMBL document CHEMBL3872217, “Structure-guided discovery of thiazolidine-2,4-dione derivatives as a novel class of Leishmania major pteridine reductase 1 inhibitors” (Eur J Med Chem, 2016) can be followed below.

The source made the active and inactive calls. The calls are words filed in the database; no cut-off is given here. Where only a bound is given, the exact number is not on record here.

For assay [1], the target named is T1, Pteridine reductase 1 (Leishmania major) (UniProt Q01782).
T1 sequence (whole entry): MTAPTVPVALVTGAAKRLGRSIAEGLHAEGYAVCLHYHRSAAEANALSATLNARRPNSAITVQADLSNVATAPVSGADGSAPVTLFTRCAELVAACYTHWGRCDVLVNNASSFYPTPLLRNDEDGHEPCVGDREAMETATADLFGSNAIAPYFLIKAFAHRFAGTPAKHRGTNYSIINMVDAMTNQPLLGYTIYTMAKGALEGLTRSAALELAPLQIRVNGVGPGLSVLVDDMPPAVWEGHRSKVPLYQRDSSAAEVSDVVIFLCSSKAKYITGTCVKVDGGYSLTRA
The experiment in a line: Noncompetitive inhibition of Leishmania major recombinant N-terminal hexa-His tagged PTR1 catalytic activity expressed in Escherichia coli BL21(DE3) at 25 to 45 uM at pH 4.7 in presence of saturating concentration of biopterin and varying levels of NADPH by double-reciprocal plot analysis. The method, boiled down:
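Inhibition mode measured under the 340 nm kinetic conditions (0.2 μM LmPTR1, 20 mM sodium citrate pH 4.7, 30 °C, 60 s). Biopterin held at saturating 40 μM; NADPH varied over 5.0, 7.5, 10.0, 20.0 and 40.0 μM at two fixed inhibitor concentrations. Analysed by double-reciprocal plots; means of at least three experiments.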

In assay [2] the target is T1, Pteridine reductase 1 (Leishmania major). Description: Noncompetitive inhibition of Leishmania major recombinant N-terminal hexa-His tagged PTR1 catalytic activity expressed in Escherichia coli BL21(DE3) assessed as decrease in thermal shift stabilization at 50 uM at pH 4.7 in presence of varying levels of NADPH and constant biopterin substrate concentration by SYPRO orange dye based assay. Put shortly: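 Inhibition type probed by repeating the TSA screen (5 μM LmPTR1, 50 mM sodium acetate pH 4.7, SYPRO Orange, compound 50 μM) while varying NADPH at 0.0, 3.0, 6.25, 12.5 and 50 μM. Triplicate; ΔTm values compared by Kruskal-Wallis non-parametric ANOVA.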

Assay [3] has the same target. Description: Binding affinity to Leishmania major recombinant N-terminal hexa-His tagged PTR1 expressed in Escherichia coli BL21(DE3) assessed as change in melting temperature at 50 uM at pH 4.7 by SYPRO orange dye based thermal shift assay. The method, boiled down:
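Recombinant LmPTR1 from E. coli BL21(DE3) with pET-LmPTR1, Ni-NTA purified. Protein 5 μM in 50 mM sodium acetate pH 4.7 with SYPRO Orange (excitation 492, emission 610 nm); compound 50 μM from 1 mM DMSO stock; reference wells with DMSO only. Melt 25–85 °C at 1 °C per min; Tm from Boltzmann sigmoidal fit; triplicate; ΔTm compared by Kruskal-Wallis.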

The next assay deals with T2, Pteridine reductase 1 (Leishmania major, UniProt Q01782).
T2 sequence (Q01782 whole entry): T1 sequence (whole entry)
Description: Inhibition of Leishmania major recombinant N-terminal hexa-His tagged PTR1 catalytic activity expressed in Escherichia coli BL21(DE3) using biopterin as substrate measured for 60 sec in presence of NADPH by UV-visible spectrophotometric method relative to control. Put shortly: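 Spectrophotometric assay at 30 °C with purified recombinant LmPTR1 at 0.2 μM in 20 mM sodium citrate pH 4.7, with NADPH and biopterin cofactor/substrate. Compound added in 5% DMSO (v/v). NADPH consumption followed as the drop in absorbance at 340 nm over 60 s; triplicate. IC50 by non-linear regression over at least six inhibitor concentrations.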

Assay [4] has as its target T1, Pteridine reductase 1 (Leishmania major). Description: Effect on thermal stability of Leishmania major recombinant N-terminal hexa-His tagged PTR1 expressed in Escherichia coli BL21(DE3) by SYPRO orange dye based thermal shift assay. The method, boiled down: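 Dose-response thermal stability run on Ni-NTA purified LmPTR1 (expressed from pET-LmPTR1 in E. coli BL21(DE3)) at 5 μM in 50 mM sodium acetate pH 4.7 with SYPRO Orange. Excitation 492 nm and emission 610 nm; ramp 25–85 °C, 1 °C per min. Tm taken from a Boltzmann sigmoidal fit against DMSO reference wells; done in triplicate.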

For assay [5] the target is unchanged. The experiment in a line: Inhibition of Leishmania major recombinant N-terminal hexa-His tagged PTR1 catalytic activity expressed in Escherichia coli BL21(DE3) at 50 uM using biopterin as substrate measured for 60 sec in presence of NADPH by UV-visible spectrophotometric method relative to control.

As usually defined, the inhibition is the percentage by which the read-out fell short of the control. In general, ΔTm refers to the change in melting temperature against a reference sample. Usually IC50 stands for the concentration needed to halve the response being measured.

With `O=C1NC(=O)/C(=C/c2cc(Cl)cc(Br)c2O)S1`, the inhibition entry in assay [1], in assay [2] and in assay [5] was “Active” throughout. In addition, the shift in melting temperature (ΔTm) in assay [3] amounted to 11 °C. On Pteridine reductase 1, the IC50 is 44.7 µM. For the same compound, the Activity in assay [4] was greater than 200 µM.
`COc1ccc(Br)c(/C=C2\SC(=O)NC2=O)c1`: the ΔTm in assay [3] is greater than 1 °C.
`O=C1NC(=O)/C(=C/c2c(F)cccc2Br)S1`: the shift in melting temperature (ΔTm) in assay [3] came out at 1.7 °C. In addition, at Pteridine reductase 1, the IC50 was found to be 589 µM. Moreover, the inhibition in assay [5] turned out to be 36%.
In the case of `O=C1NC(=O)/C(=C/c2ccc(Cl)cc2Cl)S1`, the shift in melting temperature (ΔTm) in assay [3] is greater than 1 °C.
The same measure, in the same setting: as for `O=C1NC(=O)/C(=C/c2c(Cl)cccc2Cl)S1`, the figure is less than 1 °C.
Consider `O=C1NC(=O)/C(=C/c2cc(Cl)ccc2O)S1`, for which the shift in melting temperature (ΔTm) in assay [3] is greater than 1 °C. For the same compound, the IC50 at Pteridine reductase 1 was found to be 75.9 µM. Moreover, the Activity in assay [4] is greater than 200 µM. Also, the inhibition result in assay [5] is “Active”.
For the compound `O=C1NC(=O)/C(=C/c2ccc(Cl)c(Cl)c2)S1`, the shift in melting temperature (ΔTm) in assay [3] is 3.01 °C.
